In ChEMBL document CHEMBL4814076, “Discovery of a Potent and Selective Covalent Inhibitor of Bruton's Tyrosine Kinase with Oral Anti-Inflammatory Activity” (ACS Med Chem Lett, 2021):
Calls of active or inactive are those of the source. The calls are words filed in the database; no cut-off is given here.

Key:
[1] = biological target: Receptor tyrosine-protein kinase erbB-4 (Homo sapiens, UniProt Q15303); test: Inhibition of recombinant human ERBB4 (706 to 991 residues) using poly(Glu, Tyr) 4:1 as substrate incubated for 40 mins in presence of [gamma33P]ATP by scintillation counting method
[2] = Clearance in Sprague-Dawley rat at 5 mg/kg, po or 1 mg/kg, iv measured upto 24 hrs by LC-MS/MS analysis; assay type: ADME, organism-based; settings: in vivo
How it was run: (§1)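 Rats (nonfasted; IV 1 mg/kg, PO 5 mg/kg) and dogs (fasted; IV 0.5 mg/kg, PO 2.5 mg/kg) dosed from 20% hydroxypropyl-β-cyclodextrin solution.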

[3] = biological target: T1, Tyrosine-protein kinase Lck (Homo sapiens, UniProt P06239); test: Inhibition of LCK in human CD4+ T-cells assessed as reduction in anti-CD3/anti-CD28 induced IL-2 secretion at 10 uM incubated for 60 mins followed by anti-CD3/anti-CD28 stimulation and measured after 18 hrs by ELISA; assay type: tissue-based; settings: CD4+ve Th, time 19.0 hrs
How it was run: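 Anti-CD3/anti-CD28 stimulation of T cells. IL-2 secretion measured with compound tested up to 10 μM. An ITK inhibitor served as positive control.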
Target sequence in this assay (P06239 2-509 limits assumed): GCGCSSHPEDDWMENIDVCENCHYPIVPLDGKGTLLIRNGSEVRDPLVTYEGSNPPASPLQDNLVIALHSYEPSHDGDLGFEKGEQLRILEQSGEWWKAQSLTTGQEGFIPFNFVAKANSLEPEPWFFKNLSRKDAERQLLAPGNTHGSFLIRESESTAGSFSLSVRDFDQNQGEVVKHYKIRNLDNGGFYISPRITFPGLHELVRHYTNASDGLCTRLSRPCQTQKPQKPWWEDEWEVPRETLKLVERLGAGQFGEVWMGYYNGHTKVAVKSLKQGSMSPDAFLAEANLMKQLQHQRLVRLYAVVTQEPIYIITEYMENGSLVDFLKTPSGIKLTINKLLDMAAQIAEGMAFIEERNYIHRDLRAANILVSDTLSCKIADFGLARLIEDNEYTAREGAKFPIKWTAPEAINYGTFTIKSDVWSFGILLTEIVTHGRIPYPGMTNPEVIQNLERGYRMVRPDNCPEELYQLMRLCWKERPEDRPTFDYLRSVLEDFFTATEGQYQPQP

[4] = Tmax in Sprague-Dawley rat at 5 mg/kg, po measured upto 24 hrs by LC-MS/MS analysis; assay type: ADME, organism-based; settings: in vivo; how it was run: as §1
[5] = biological target: T2, Tyrosine-protein kinase TXK (Homo sapiens, UniProt P42681); test: Inhibition of recombinant human TXK (256 to end residues) using GEEPLYWSFPAKKK as substrate incubated for 40 mins in presence of [gamma33P]ATP by scintillation counting method
T2 sequence (P42681 whole entry): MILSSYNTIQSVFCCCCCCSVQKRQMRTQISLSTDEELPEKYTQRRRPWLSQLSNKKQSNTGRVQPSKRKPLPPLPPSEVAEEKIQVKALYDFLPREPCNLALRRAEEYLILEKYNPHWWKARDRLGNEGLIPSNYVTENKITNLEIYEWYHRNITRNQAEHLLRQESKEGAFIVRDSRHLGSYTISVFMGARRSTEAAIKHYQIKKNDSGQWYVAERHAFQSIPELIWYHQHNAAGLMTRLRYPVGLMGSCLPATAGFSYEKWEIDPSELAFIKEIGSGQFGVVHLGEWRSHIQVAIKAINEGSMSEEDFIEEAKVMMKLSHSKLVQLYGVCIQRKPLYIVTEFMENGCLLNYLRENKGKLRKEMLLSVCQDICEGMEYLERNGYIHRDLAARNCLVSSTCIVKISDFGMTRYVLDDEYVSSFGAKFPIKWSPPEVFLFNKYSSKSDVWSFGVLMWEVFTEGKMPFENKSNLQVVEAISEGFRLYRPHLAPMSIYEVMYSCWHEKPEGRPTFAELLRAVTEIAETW

[6] = In vivo protein occupancy at BTK in Wistar rat at 3 mg/kg, po measured after 48 hrs by ELISA relative to control; assay type: functional
How it was run: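 Single oral dose of 3 mg/kg in rats. BTK occupancy compared with plasma concentration over time out to 48 h.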

[7] = Cmax in Beagle dog at 2.5 mg/kg, po measured upto 24 hrs by LC-MS/MS analysis; assay type: ADME, organism-based, Canis lupus familiaris; parameters: route oral, dose 2.5 mg/kg, time <=24; settings: in vivo; how it was run: as §1
[8] = Tmax in Beagle dog at 2.5 mg/kg, po measured upto 24 hrs by LC-MS/MS analysis; assay type: ADME, organism-based, Canis lupus familiaris; settings: in vivo; how it was run: as §1
[9] = test system: Rattus norvegicus; test: Antiinflammatory activity in po dosed Wistar rat model of type-2 collagen/incomplete freund's adjuvant-induced arthritis assessed as reduction in paw inflammation administered once daily on day 9 post type-2 collagen/incomplete freund's adjuvant stimulation and treated until day 16; assay type: functional, organism-based; settings: dose 1-30 mg/kg, time 8.0 day
How it was run: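 Arthritis induced in female Wistar rats by collagen injection on day 0 and day 7. Compound given orally once daily from day 9 through day 16. Hind paw inflammation scored. Anti-TNFα comparator dosed at 10 mg/kg every other day.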

[10] = Oral bioavailability in Sprague-Dawley rat at 5 mg/kg measured upto 24 hrs by LC-MS/MS analysis; assay type: ADME, organism-based; settings: in vivo
[11] = biological target: Tyrosine-protein kinase Fgr (Homo sapiens, UniProt P09769); test: Inhibition of recombinant human FGR (2 to end residues) using poly(Glu, Tyr) 4:1 as substrate incubated for 40 mins in presence of [gamma33P]ATP by scintillation counting method
[12] = Cmax in Sprague-Dawley rat at 5 mg/kg, po measured upto 24 hrs by LC-MS/MS analysis; assay type: ADME, organism-based; parameters: route oral, dose 5 mg/kg, time <=24; settings: in vivo; how it was run: as §1
[13] = biological target: Tyrosine-protein kinase BTK (Homo sapiens, UniProt Q06187); test: Inhibition of recombinant human BTK using KVEKIGEGTYGVVYK as substrate incubated for 40 mins in presence of [gamma33P]ATP by scintillation counting method
[14] = biological target: Tyrosine-protein kinase BTK (Mus musculus, UniProt P35991); test: Inhibition of BTK in C57Bl/6 mouse splenocyte assessed as reduction in anti-IgM-induced CD69 expression incubated for 1 hr followed anti-IgM stimulation and measured after overnight by flow cytometry analysis; assay type: tissue-based
How it was run: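 Mouse splenocytes stimulated with anti-IgM. CD69 expression measured as the read-out.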

[15] = biological target: T1, Tyrosine-protein kinase Lck; test: Inhibition of recombinant human full length LCK using KVEKIGEGTYGVVYK as substrate incubated for 40 mins in presence of [gamma33P]ATP by scintillation counting method
Target sequence in this assay (P06239 whole entry): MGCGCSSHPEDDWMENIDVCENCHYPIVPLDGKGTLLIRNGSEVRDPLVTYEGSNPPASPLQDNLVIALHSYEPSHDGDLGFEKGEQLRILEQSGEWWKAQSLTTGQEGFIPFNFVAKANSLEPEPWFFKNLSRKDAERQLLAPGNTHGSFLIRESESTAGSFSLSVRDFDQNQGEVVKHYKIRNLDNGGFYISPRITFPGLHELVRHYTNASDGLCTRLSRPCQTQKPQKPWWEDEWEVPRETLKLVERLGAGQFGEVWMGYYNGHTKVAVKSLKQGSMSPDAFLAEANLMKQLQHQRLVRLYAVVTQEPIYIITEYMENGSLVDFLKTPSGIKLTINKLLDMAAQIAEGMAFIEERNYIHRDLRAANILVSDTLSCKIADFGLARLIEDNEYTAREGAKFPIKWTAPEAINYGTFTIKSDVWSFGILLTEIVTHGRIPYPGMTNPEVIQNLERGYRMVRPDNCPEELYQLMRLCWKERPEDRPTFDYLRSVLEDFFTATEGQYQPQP

[16] = biological target: Tyrosine-protein kinase HCK (Homo sapiens, UniProt P08631); test: Inhibition of recombinant human HCK (230 to 497 residues) using GGMEDIYFEFMGGKKK as substrate incubated for 40 mins in presence of [gamma33P]ATP by scintillation counting method
[17] = biological target: T3, Cytoplasmic tyrosine-protein kinase BMX (Homo sapiens, UniProt P51813); test: Inhibition of recombinant human full length BMX using poly(Glu, Tyr) 4:1 as substrate incubated for 40 mins in presence of [gamma33P]ATP by scintillation counting method
T3 sequence (P51813 whole entry): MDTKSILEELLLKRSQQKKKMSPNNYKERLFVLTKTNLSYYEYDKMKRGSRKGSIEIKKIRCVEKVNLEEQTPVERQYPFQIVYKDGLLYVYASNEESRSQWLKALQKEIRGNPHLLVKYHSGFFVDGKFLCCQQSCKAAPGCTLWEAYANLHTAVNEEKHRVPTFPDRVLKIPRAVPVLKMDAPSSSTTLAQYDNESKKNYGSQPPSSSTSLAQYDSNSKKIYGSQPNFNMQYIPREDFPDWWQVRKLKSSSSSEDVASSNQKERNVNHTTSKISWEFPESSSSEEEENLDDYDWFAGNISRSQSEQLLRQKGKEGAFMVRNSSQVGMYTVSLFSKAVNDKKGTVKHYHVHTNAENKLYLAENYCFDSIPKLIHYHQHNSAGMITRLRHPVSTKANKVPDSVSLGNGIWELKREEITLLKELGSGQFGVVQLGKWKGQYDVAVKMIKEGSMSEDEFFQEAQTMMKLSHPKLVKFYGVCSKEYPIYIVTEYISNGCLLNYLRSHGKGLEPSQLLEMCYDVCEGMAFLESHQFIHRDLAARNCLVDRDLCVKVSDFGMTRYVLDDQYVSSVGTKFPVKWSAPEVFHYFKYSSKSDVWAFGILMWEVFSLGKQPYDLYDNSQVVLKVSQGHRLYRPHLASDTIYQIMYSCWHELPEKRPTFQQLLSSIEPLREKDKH

Sequence of Receptor tyrosine-protein kinase erbB-4 (Q15303 whole entry, the tested form may be a part): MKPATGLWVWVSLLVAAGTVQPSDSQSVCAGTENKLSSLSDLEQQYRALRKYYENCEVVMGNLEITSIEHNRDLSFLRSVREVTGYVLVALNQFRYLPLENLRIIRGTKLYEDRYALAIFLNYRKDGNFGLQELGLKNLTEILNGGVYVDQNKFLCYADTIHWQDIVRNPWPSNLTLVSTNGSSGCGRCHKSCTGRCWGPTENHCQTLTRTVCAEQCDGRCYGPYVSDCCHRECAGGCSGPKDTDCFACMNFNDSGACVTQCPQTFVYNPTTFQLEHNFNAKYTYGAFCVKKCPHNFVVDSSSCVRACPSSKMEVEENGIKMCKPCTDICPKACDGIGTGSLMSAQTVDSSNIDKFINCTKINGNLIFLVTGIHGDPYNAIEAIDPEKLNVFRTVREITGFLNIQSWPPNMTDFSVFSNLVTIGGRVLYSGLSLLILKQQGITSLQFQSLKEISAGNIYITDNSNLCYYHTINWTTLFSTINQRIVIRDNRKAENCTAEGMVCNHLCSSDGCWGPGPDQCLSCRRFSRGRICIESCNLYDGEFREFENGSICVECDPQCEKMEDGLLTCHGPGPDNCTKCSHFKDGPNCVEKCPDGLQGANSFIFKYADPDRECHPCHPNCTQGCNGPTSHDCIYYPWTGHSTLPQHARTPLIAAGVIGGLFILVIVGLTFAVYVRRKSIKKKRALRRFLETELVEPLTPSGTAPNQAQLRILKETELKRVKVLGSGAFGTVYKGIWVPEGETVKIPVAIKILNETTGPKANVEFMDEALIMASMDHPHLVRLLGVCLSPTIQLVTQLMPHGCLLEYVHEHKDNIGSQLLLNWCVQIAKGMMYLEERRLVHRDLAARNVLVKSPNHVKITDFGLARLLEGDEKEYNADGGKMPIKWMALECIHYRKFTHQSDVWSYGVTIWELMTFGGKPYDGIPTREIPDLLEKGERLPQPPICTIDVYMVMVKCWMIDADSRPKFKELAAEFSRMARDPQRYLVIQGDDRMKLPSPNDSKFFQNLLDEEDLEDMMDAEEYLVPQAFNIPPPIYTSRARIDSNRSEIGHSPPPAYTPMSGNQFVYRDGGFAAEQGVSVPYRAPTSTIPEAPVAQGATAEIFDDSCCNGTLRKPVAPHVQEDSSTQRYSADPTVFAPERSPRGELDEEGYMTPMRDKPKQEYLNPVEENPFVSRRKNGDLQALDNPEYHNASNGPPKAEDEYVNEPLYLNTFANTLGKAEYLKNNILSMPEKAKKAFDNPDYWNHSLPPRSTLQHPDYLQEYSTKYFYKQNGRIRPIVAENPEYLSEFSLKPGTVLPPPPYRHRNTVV
Sequence of Tyrosine-protein kinase BTK (Homo sapiens, UniProt Q06187) (Q06187 whole entry): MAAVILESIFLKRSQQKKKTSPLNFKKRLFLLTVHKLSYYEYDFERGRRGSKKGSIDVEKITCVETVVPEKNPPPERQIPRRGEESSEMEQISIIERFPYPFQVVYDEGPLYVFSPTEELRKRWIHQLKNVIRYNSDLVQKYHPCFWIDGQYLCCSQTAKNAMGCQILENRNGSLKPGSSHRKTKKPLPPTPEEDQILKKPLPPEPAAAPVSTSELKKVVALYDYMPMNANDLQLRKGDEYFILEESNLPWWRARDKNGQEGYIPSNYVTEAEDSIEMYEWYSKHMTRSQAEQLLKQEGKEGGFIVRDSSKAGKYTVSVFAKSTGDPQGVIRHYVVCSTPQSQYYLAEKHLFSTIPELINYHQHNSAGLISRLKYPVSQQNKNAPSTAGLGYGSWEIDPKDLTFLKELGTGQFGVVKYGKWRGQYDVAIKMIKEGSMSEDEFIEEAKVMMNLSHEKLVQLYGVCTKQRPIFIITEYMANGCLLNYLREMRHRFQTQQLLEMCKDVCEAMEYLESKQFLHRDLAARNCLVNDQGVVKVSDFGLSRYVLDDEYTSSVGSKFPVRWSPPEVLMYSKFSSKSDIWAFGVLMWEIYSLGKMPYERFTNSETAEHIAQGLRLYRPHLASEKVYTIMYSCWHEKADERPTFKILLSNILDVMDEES
Sequence of Tyrosine-protein kinase BTK (Mus musculus, UniProt P35991) (P35991 whole entry): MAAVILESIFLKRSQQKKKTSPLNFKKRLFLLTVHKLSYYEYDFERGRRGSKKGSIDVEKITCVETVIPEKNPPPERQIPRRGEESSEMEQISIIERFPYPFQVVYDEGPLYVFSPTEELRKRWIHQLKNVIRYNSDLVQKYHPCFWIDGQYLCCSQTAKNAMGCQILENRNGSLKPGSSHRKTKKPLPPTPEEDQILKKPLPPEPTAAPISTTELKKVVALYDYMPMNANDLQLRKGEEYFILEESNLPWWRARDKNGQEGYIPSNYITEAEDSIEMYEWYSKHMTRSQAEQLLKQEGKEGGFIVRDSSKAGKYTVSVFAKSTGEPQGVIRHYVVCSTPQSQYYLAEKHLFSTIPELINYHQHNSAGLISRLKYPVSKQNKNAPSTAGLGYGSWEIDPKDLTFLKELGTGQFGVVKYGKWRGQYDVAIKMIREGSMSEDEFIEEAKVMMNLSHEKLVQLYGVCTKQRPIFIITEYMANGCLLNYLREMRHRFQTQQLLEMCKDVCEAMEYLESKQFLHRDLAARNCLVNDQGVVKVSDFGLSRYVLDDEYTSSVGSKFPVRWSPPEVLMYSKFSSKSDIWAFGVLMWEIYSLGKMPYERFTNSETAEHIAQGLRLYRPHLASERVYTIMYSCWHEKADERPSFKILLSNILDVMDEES
Sequence of Tyrosine-protein kinase HCK (P08631 whole entry, the tested form may be a part): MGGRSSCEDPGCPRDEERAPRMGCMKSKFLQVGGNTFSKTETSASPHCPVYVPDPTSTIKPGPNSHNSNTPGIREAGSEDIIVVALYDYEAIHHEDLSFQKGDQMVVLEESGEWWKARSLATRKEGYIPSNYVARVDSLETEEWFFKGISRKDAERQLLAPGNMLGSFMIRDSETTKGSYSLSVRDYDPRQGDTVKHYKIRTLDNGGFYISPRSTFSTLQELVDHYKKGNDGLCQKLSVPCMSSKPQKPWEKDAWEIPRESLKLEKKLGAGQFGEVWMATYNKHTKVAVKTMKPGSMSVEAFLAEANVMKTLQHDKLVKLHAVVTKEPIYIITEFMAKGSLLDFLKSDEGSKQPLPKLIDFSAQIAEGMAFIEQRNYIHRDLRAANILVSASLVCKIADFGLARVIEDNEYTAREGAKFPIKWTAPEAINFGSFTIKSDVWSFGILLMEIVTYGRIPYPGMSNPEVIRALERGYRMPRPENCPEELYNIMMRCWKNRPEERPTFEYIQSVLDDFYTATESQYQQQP
Sequence of Tyrosine-protein kinase Fgr (P09769 whole entry): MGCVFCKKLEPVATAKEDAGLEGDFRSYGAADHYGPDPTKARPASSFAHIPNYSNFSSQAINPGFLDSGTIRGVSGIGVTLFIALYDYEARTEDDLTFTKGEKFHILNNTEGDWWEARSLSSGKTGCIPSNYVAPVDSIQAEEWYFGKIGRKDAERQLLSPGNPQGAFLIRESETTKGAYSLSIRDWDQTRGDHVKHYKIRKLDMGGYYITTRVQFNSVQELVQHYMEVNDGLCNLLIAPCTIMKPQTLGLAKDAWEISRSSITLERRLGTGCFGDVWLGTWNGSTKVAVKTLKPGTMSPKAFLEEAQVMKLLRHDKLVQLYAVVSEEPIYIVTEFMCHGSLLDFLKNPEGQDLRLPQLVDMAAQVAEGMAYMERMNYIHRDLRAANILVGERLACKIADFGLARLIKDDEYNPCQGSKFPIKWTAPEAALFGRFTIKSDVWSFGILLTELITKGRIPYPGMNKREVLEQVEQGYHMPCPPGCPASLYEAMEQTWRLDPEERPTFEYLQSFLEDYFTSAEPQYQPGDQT

## C=CC(=O)N1CC[C@@H](NC(=O)c2sc3nccc4c3c2NC(=O)N4c2ccc(Oc3ccccc3)cc2C)C1
[1]
  IC50: 377 nM
[2]
  clearance: 39.6 mL/min/kg
[3]
  inhibition: inactive
[4]
  Tmax: 60 min
[5]
  IC50: 1770 nM
[6]
  Activity: 50%
[7]
  Cmax: 1500 nM
[8]
  Tmax: 48 min
[9]
  Activity: Dose-Dependent Effect
[10]
  bioavailability: 29.7%
[11]
  IC50: 4760 nM
[12]
  Cmax: 600 nM
[13]
  IC50: 142 nM
[14]
  IC50: 11 nM
[15]
  IC50: 130 nM
[16]
  IC50: > 30000 nM
[17]
  IC50: 129 nM
